PfHsp90 yeast 2 – inhibits growth of yeast expressing Plasmodium falciparum Hsp90 | S. cerevisiae expressing PfHsp90, BacTiter-Glo ATP, 48 h; yeast lacking PDR1 and PDR3 efflux regulators | inhibition, % at 9.4 µM | 310,000 compounds, 0.32% hits;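 active = every replicate shows inhibition above about 80%, whatever the replicate mean, limit read from the data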;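 also: 0% = DMSO neutral controls and 100% = 20 µM radicicol positive controls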
N-glyco inh – N-linked glycosylation inhibition; reporter increase, % at 12.5 µM; D54 ERlucT glycosylation luciferase reporter, 24 h; percent of 100 nM tunicamycin response; AID 588692; 360,000 compounds, 0.23% hits;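 active = mean luciferase reporter signal, scaled so untreated is 0 and the glycosylation-blocking control 100, at or above a set limit in every replicate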;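 also: luciferase carries N-glycosylation sites so blocking glycosylation raises the light; 0% = median of neutral control wells and 100% = median of 100 nM tunicamycin wells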
T cruzi repl – blocks replication of Trypanosoma cruzi. 300,000 compounds, 1.4% hits. AID 1885. inhibition, % (no concentration beside the values). T. cruzi beta-gal in NIH3T3, luminescence, 90 h;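 active = mean inhibition across valid replicates above about 55%, limit read from the data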;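 also: signal also drops with host cell toxicity which is not excluded here; 0% = plate median of DMSO wells and 100% = zero luminescence signal; higher percent means less beta-gal luminescence so fewer parasites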
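compound dosing = single 50 nL compound addition per well in DMSO | material = NIH/3T3 host cells with β-galactosidase reporter T. cruzi | input = 5,000 host fibroblasts per well | timing = ≥90 h infection period, 3 h prior cell attachment | read-out basis = percent inhibition of parasite-derived β-gal signal | detection = GalScreen β-gal luminescence, detergent lysis, 60 min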
PvdQ acylase – P. aeruginosa PvdQ acylase inhibition; purified PvdQ acylase, fluorescence plate reader; inhibition, % at 10 µM; 340,000 compounds, 0.063% hits; in the data active = inhibition above about 30%, passing the limit was not always enough;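 also: 0% = vehicle neutral wells and 100% = reference inhibitor wells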
CaV13 FRET inh – Primary screen for inhibitors of IQ motif and Ca2+-dependent inactivation inhibitor domain binding in CACNA1D, Förster resonance energy transfer in living cells, …; HEK cells, CFP/YFP FRET ICDI-IQ, plate reader, 10 min; percent FRET-ratio fall versus neutral wells; inhibition, % at 12.3 µM; 340,000 compounds, 0.098% hits; AID 743397;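 active = mean replicate inhibition of at least 30% and at least 1% of replicates passing that level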;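 also: 0% = median of the neutral control wells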
HSF1 activator – increases HSF-1 driven luciferase reporter signal; NIH3T3-HGL HSF-1 luciferase reporter, MG132, 8 h; 100% = twice DMSO control signal; activation, % at 9 µM; 300,000 compounds, 1.7% hits;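 active = mean replicate activation of at least 50% with a set share of replicates each reaching 50%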;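 also: 0% = median of the neutral control wells and 100% = twice that signal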
* marks the source's active call; other numbers are inactive results. Hits are enriched below; roughly 3% of the tested compounds scored in any of these assays.

Results for C[C@@H]1COc2cccc(NC3CC3)c2S(=O)(=O)N1 ?
CaV13 FRET inh: -5.2

What do the screens show for `NC(=O)c1cc([N+](=O)[O-])ccc1NCc1cccnc1`?
PfHsp90 yeast 2: 8.4; N-glyco inh: 2.5; T cruzi repl: 5.5; PvdQ acylase: -3.4; CaV13 FRET inh: 41.9*; HSF1 activator: 7.4

What do the screens show for `O=Nc1ccc(Cl)cn1`?
CaV13 FRET inh: -3.9

How did CCOC(=O)c1sc(NC(=O)c2sccc2C)cc1C do in these assays?
PfHsp90 yeast 2: 20.6; N-glyco inh: -11.2; T cruzi repl: 16.6; PvdQ acylase: -3.8; HSF1 activator: 73.4*

Results for Cc1cc(C(C)(C)C)cc(S(=O)(=O)Nc2ccc(O)c(C(=O)O)c2)c1C ?
N-glyco inh: 3.8; T cruzi repl: -17.0; PvdQ acylase: -13.0; CaV13 FRET inh: -3.5; HSF1 activator: 0.3

How did CCOc1ccc2nc(N(CCN(CC)CC)C(=O)c3ccc([N+](=O)[O-])cc3)sc2c1 do in these assays?
PfHsp90 yeast 2: -8.7; N-glyco inh: -1.1; T cruzi repl: 54.9*; PvdQ acylase: -4.4; CaV13 FRET inh: -6.5; HSF1 activator: -13.0

What do the screens show for `O=C1c2ccccc2NC(c2ccc(O)cc2)N1/N=C/c1ccc(O)cc1` (stereo not given)?
PfHsp90 yeast 2: -45.3; N-glyco inh: -2.2; T cruzi repl: -11.9; PvdQ acylase: 3.7; CaV13 FRET inh: -2.5; HSF1 activator: 70.1*

How did O=[N+]([O-])c1ccc(N/N=C/c2cn(-c3ccccc3)nc2-c2ccccc2)cc1 do in these assays?
PfHsp90 yeast 2: 6.2; N-glyco inh: -11.0; T cruzi repl: 51.6; PvdQ acylase: 12.7; HSF1 activator: 63.5*

What do the screens show for `Cc1c(C(=O)OCC(=O)Nc2ccc3c(c2)OCO3)cccc1[N+](=O)[O-]`?
PfHsp90 yeast 2: -1.8; N-glyco inh: 2.9; T cruzi repl: 12.7; PvdQ acylase: 6.7; CaV13 FRET inh: -15.2; HSF1 activator: -11.4

What do the screens show for `Cc1cccc(N(C(=O)C(F)(F)F)C(C(=O)NC2CCCCC2)c2cccs2)c1` (stereo not given)?
PfHsp90 yeast 2: 11.8; N-glyco inh: -6.3; T cruzi repl: 58.6*; PvdQ acylase: -1.6; HSF1 activator: 16.3

What do the screens show for `CC(C)NC(=O)N(C)C[C@@H]1OCc2cnnn2CCCC(=O)N([C@@H](C)CO)C[C@H]1C`?
N-glyco inh: 3.5; CaV13 FRET inh: -3.8

How did Oc1ccccc1N=Nc1ccccc1O do in these assays?
PfHsp90 yeast 2: 0.3; N-glyco inh: -9.0; T cruzi repl: 58.7*; PvdQ acylase: -4.7; CaV13 FRET inh: -4.3; HSF1 activator: -5.6

Results for CN1C(=O)c2cccc3c(S(=O)(=O)Nc4ccccn4)ccc1c23 ?
PfHsp90 yeast 2: -5.9; N-glyco inh: 40.8*; T cruzi repl: -3.7; PvdQ acylase: -0.4; CaV13 FRET inh: -1.9; HSF1 activator: 28.0

What do the screens show for `O=C1c2cccc3cccc(c23)C(=O)N1CCc1ccccc1`?
PfHsp90 yeast 2: -46.8; N-glyco inh: -3.4; T cruzi repl: -26.9; PvdQ acylase: -11.3; CaV13 FRET inh: -8.6; HSF1 activator: 58.8*

Results for Cc1ccc(-c2noc(CSc3nnc(-c4ccncc4)n3-c3ccc(C)cc3)n2)cc1 ?
PfHsp90 yeast 2: -16.2; N-glyco inh: -6.7; T cruzi repl: inconclusive; PvdQ acylase: -12.1; CaV13 FRET inh: -3.4; HSF1 activator: 8.6

What do the screens show for `O=C(N[C@H](C(=O)N1CCC[C@H]1C(=O)NC1CCCC1)C1CCCCC1)c1cccs1`?
CaV13 FRET inh: -10.7

Results for Cc1ccc(-n2nc(C)c(C(=O)O)n2)c(C)c1 ?
PfHsp90 yeast 2: 4.8; N-glyco inh: 1.7; T cruzi repl: 2.9; PvdQ acylase: -2.1; CaV13 FRET inh: -5.7; HSF1 activator: -4.1

Results for CCc1ccccc1NCC(=O)Nc1ccc(Cl)c(C(F)(F)F)c1 ?
PfHsp90 yeast 2: 19.5; N-glyco inh: -6.5; T cruzi repl: -0.8; PvdQ acylase: 1.5; CaV13 FRET inh: -4.4; HSF1 activator: 57.7*
